Reference: ChEMBL document CHEMBL1151753, “New benzylureas as a novel series of potent, nonpeptidic vasopressin V2 receptor agonists” (J Med Chem, 2008)
Converted amounts (≈) assume the structure as drawn. The source made the active and inactive calls. The calls are words filed in the database; no cut-off is given here.

Columns and labels:
[1] = biological target: Vasopressin V2 receptor (Rattus norvegicus, UniProt Q00788); experiment: Agonist activity at rat vasopressin V2 receptor expressed in HEK293 cells assessed as increase in intracellular cAMP level by CRE-luciferase reporter gene assay; type: functional, cell-based
Sequence of Vasopressin V2 receptor (Rattus norvegicus, UniProt Q00788) (Q00788 whole entry): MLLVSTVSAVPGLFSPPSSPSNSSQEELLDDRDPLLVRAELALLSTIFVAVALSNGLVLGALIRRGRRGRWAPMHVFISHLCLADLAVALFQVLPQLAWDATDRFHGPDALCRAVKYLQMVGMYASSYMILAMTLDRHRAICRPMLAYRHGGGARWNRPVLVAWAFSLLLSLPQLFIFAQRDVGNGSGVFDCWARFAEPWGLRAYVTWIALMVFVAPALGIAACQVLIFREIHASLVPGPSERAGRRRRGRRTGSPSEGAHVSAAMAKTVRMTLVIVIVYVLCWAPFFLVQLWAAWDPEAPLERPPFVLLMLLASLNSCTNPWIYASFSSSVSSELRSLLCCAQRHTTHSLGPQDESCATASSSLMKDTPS
How it was run: (§1)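 HEK293 cells grown to 70-80% confluency, transiently transfected with receptor plus pGL4 CRE-Luc reporter, incubated 24 h at 37 °C/5% CO2, plated at 10000 cells/well, a further 24 h. Compounds in 0.5 log serial dilutions in duplicate, final DMSO 0.1%. Luciferase read by luminescence after 5 h at 37 °C, expressed as % of 100 nM AVP control. 4-parameter logistic fit gave EC50, reported as geometric mean ± SD.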

[2] = tested on: Rattus norvegicus; experiment: Antidiuretic effect in Long-Evans Brattleboro rat model assessed as inhibition of urine production at 1 mg/kg, po after 1 hr relative to control; type: functional
How it was run: (§2)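 Brattleboro rats (Long-Evans hooded strain lacking circulating AVP, diabetes insipidus model) dosed orally in carboxymethyl cellulose. Voided urine collected and measured over 1 h periods and compared with vehicle-treated animals. At least six animals per group, data as means.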

[3] = biological target: T1, Vasopressin V2 receptor (Homo sapiens, UniProt P30518); experiment: Agonist activity at human vasopressin V2 receptor expressed in HEK293 cells assessed as increase in intracellular cAMP level by CRE-luciferase reporter gene assay; type: functional, cell-based; how it was run: as §1
T1 sequence (P30518 whole entry): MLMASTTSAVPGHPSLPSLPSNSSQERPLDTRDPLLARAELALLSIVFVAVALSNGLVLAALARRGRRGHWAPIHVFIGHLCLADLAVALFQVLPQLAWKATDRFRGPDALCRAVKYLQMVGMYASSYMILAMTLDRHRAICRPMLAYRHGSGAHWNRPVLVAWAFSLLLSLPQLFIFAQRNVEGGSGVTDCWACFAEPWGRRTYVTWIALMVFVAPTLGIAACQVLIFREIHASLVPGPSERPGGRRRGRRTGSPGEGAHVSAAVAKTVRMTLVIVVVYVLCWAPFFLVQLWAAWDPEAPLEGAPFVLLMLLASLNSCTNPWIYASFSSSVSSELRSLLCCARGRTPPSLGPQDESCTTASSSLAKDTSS

[4] = Aqueous solubility of the compound; type: physicochemical; settings: water (aqueous)
[5] = tested on: Rattus norvegicus; experiment: Antidiuretic effect in Long-Evans Brattleboro rat model assessed as inhibition of urine production at 1 mg/kg, po after 1 to 2 hrs; type: functional, organism-based; set-up: dose 1 mg/kg; how it was run: as §2
[6] = biological target: T1, Vasopressin V2 receptor; experiment: Agonist activity at human vasopressin V2 receptor expressed in HEK293 cells assessed as increase in intracellular cAMP level by CRE-luciferase reporter gene assay relative to arginine vasopressin; type: functional, cell-based; how it was run: as §1
[7] = biological target: Vasopressin V1a receptor (Homo sapiens) (UniProt P37288); experiment: Agonist activity at human vasopressin V1a receptor upto 10 uM by reporter gene assay; type: functional; how it was run: as §1
Sequence of Vasopressin V1a receptor (Homo sapiens) (P37288 whole entry, looked up): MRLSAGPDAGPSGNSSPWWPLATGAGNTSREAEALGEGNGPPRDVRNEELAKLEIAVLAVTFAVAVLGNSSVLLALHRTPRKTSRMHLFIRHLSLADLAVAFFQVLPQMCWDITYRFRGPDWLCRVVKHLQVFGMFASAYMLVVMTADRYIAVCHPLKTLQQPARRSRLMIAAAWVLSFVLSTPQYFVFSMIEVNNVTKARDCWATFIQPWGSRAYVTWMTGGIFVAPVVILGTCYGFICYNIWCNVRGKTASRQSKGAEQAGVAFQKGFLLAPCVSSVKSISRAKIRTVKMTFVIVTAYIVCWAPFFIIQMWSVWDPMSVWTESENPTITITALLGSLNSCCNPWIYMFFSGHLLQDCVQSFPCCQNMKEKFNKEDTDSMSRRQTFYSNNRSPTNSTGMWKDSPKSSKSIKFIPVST

[8] = biological target: T2, Oxytocin receptor (Homo sapiens, UniProt P30559); experiment: Binding affinity to oxytocin receptor
T2 sequence (P30559 whole entry): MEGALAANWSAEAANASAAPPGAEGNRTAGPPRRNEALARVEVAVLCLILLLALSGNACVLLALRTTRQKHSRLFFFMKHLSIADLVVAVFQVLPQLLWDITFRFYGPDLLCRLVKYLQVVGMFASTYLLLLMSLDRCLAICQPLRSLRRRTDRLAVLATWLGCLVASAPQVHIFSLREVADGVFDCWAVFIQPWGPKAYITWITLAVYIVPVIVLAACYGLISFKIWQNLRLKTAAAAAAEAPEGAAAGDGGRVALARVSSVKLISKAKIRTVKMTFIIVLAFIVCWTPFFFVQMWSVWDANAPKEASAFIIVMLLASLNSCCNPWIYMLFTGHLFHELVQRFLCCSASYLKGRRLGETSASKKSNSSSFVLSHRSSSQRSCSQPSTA

[9] = biological target: T3, Vasopressin V1b receptor (Homo sapiens) (UniProt P47901); experiment: Agonist activity at human vasopressin V1b receptor upto 10 uM by reporter gene assay; type: functional; how it was run: as §1
T3 sequence (whole entry): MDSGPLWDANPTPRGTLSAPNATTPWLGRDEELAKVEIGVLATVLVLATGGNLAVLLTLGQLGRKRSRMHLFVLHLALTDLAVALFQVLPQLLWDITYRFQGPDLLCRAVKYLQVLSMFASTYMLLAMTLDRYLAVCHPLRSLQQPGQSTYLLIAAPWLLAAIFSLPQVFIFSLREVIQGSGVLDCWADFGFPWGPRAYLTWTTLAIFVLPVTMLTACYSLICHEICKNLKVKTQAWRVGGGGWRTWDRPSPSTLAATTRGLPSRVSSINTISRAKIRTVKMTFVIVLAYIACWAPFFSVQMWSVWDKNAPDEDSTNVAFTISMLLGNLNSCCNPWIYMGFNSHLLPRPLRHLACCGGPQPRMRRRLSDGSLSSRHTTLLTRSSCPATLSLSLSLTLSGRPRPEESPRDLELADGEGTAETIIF

[10] = tested on: Rattus norvegicus; experiment: Antidiuretic effect in Long-Evans Brattleboro rat model assessed as inhibition of urine production at 3 mg/kg, po after 2 hrs; type: functional, organism-based; set-up: dose 3 mg/kg; how it was run: as §2
[11] = biological target: T1, Vasopressin V2 receptor; experiment: Binding affinity to human vasopressin V2 receptor expressed in HEK293 cells by radioligand binding assay; type: cell-based
[12] = tested on: Rattus norvegicus; experiment: Antidiuretic effect in Long-Evans Brattleboro rat model assessed as inhibition of urine production at 1 mg/kg, po in methylcellulose after 5 hrs; type: functional, organism-based; set-up: dose 1 mg/kg
[13] = biological target: Vasopressin V2 receptor (Rattus norvegicus) (UniProt Q00788); experiment: Agonist activity at rat vasopressin V2 receptor expressed in HEK293 cells assessed as increase in intracellular cAMP level by CRE-luciferase reporter gene assay relative to arginine vasopressin
Sequence of Vasopressin V2 receptor (Rattus norvegicus) (Q00788 whole entry, looked up): as the sequence (Q00788 whole entry) above

Row | SMILES | EC50 [3] [nM] | also measured
1 | CCO[C@@H]1C[C@@H](C(=O)N(C)C)N(C(=O)NCc2ccc(C(=O)N3CCCCc4ccccc43)cc2C)C1 | 4.3 | EC50 [1]: 15 nM; inhibition in vivo at 1 mg/kg [2]: 60%
2 | O=C(NCc1ccc(C(=O)N2CCCCc3ccccc32)c(Cl)c1)Nc1c(F)cccc1F | 40 | 
3 | Cc1cc(C(=O)N2CCCCc3ccccc32)ccc1CNC(=O)NCC(=O)N(C)C | 58 | EC50 [1]: 50 nM; solubility [4]: 177 µg/mL (≈ 419 µM); inhibition in vivo at 1 mg/kg [2]: 82%; Activity [5]: Active
4 | CCN(CC)C(=O)[C@@H]1CCCN1C(=O)NCc1ccc(C(=O)N2CCCCc3ccccc32)cc1C | 350 | 
5 | Cc1cc(C(=O)N2CCCCc3ccccc32)ccc1CNC(=O)NCC(=O)OC(C)C | 140 | 
6 | Cc1cc(C(=O)N2CCCCc3ccccc32)ccc1CNC(=O)NCC(=O)NCc1ccccc1 | 270 | 
7 | Cc1cc(C(=O)N2CCCOc3ccccc32)ccc1CNC(=O)N1CCC[C@H]1C(=O)N(C)C | 1000 | 
8 | CO[C@@H]1C[C@@H](C(=O)N(C)C)N(C(=O)NCc2ccc(C(=O)N3CCCCc4ccccc43)cc2C)C1 | 4.7 | EC50 [1]: 65 nM; inhibition in vivo at 1 mg/kg [2]: 84%
9 | Cc1cc(C(=O)N2CCCCc3ccccc32)ccc1CNC(=O)N1CCC[C@H]1C(=O)OC(C)C | 950 | 
10 | Cc1cc(C(=O)N2CCc3ccccc3-c3ccccc32)ccc1CNC(=O)N1CCC[C@H]1C(=O)N(C)C | 84 | 
11 | Cc1cc(C(=O)N2CCCCc3ccccc32)ccc1CNC(=O)N1CC(=O)C[C@H]1C(=O)N(C)C | 27 | 
12 | Cc1cc(C(=O)N2CCCCc3ccccc32)ccc1CNC(=O)NCC(N)=O | 210 | 
13 | Cc1cc(C(=O)N2CCCCc3ccccc32)cc(C)c1CNC(=O)Nc1c(F)cccc1F | 82 | 
14 | Cc1cc(C(=O)N2CCCCc3ccccc32)ccc1CNC(=O)NCC(=O)O | 180 | 
15 | Cc1cc(C(=O)N2CCCCc3ccccc32)ccc1CNC(=O)NCC(=O)Oc1ccccc1 | 820 | 
16 | Cc1cc(C(=O)N2CCCC(F)(F)c3ccccc32)ccc1CNC(=O)N1CCC[C@H]1C(=O)N(C)C | 1700 | 
17 | Cc1cc(C(=O)N2CCCCc3ccccc32)ccc1CNC(=O)N1CCC[C@H]1C(=O)N(C)C [FEDOVAPAGON] | 24 | Efficacy [6]: 100%; EC50 [1]: 150 nM; inhibition in vivo at 1 mg/kg [2]: 81%; Activity [7]: inactive; Ki [8]: > 10000 nM; Activity [9]: inactive; Activity [10]: Active; Ki [11]: 2000 nM
18 | Cc1cc(C(=O)N2CCCCc3ccccc32)ccc1CNC(=O)Nc1ccccc1F | 30 | 
19 | COc1cc(CNC(=O)Nc2c(F)cccc2F)ccc1C(=O)N1CCCCc2ccccc21 | 110 | 
20 | Cc1cc(C(=O)N2CCCCc3ccccc32)ccc1CNC(=O)Nc1c(F)cccc1F | 2.1 | EC50 [1]: 13 nM; inhibition in vivo at 1 mg/kg [2]: 0%; Ki [8]: > 10000 nM; Ki [11]: 200 nM; Activity [12]: inactive
21 | Cc1cc(C(=O)N2CCCCc3ccccc32)ccc1CNC(=O)N1C[C@H](OCc2ccccc2)C[C@H]1C(=O)N(C)C | 10 | 
22 | Cc1cc(C(=O)N2CCCCc3ccccc32)ccc1CNC(=O)NCC(=O)OCc1ccccc1 | 730 | 
23 | COC(=O)[C@@H]1CCCN1C(=O)NCc1ccc(C(=O)N2CCCCc3ccccc32)cc1C | 100 | 

Row | SMILES | EC50 [3] [nM] | also measured
24 | COC1(OC)C[C@@H](C(=O)N(C)C)N(C(=O)NCc2ccc(C(=O)N3CCCCc4ccccc43)cc2C)C1 | 20 | 
25 | COC(=O)CNC(=O)NCc1ccc(C(=O)N2CCCCc3ccccc32)cc1C | 37 | 
26 | Cc1cc(C(=O)N2CCCCc3ccccc32)ccc1CNC(=O)N1CCC[C@@H]1C(=O)N(C)C | 380 | 
27 | CCc1cc(C(=O)N2CCCCc3ccccc32)ccc1CNC(=O)Nc1c(F)cccc1F | 10 | 
28 | Cc1cc(C(=O)N2CCCCc3ccccc32)ccc1CNC(=O)NCC(=O)N1CCCCC1 | 150 | 
29 | Cc1cc(C(=O)N2CCCCc3ccccc32)ccc1CNC(=O)N1C[C@H](O)C[C@H]1C(=O)N(C)C | 2.3 | EC50 [1]: 41 nM; inhibition in vivo at 1 mg/kg [2]: 68%
30 | Cc1cc(C(=O)N2CCCCc3ccccc32)ccc1CNC(=O)Nc1ccc[nH]c1=O | 140 | 
31 | Cc1cc(C(=O)N2CCCCc3ccccc32)ccc1CNC(=O)N1CC(F)(F)C[C@H]1C(=O)N(C)C | 50 | 
32 | Cc1cc(C(=O)N2CCCCc3ccccc32)ccc1CNC(=O)N1CCC[C@H]1C(=S)N(C)C | 3.2 | 
33 | Cc1cc(C(=O)N2CCCC(O)c3ccccc32)ccc1CNC(=O)N1CCC[C@H]1C(=O)N(C)C (stereo partly specified) | 230 | 
34 | O=C(NCc1ccc(C(=O)N2CCCCc3ccccc32)c(F)c1)Nc1c(F)cccc1F | 180 | 
35 | O=C(NCc1ccc(C(=O)N2CCCCc3ccccc32)cc1)Nc1c(F)cccc1F | 47 | Ki [8]: > 10000 nM; Activity [13]: 30%
36 | Cc1cc(C(=O)N2Cc3cccn3Cc3ccccc32)ccc1CNC(=O)N1CCC[C@H]1C(=O)N(C)C | 120 | 
37 | Cc1cc(C(=O)N2CCc3cccn3-c3ccccc32)ccc1CNC(=O)N1CCC[C@H]1C(=O)N(C)C | 140 | 
38 | Cc1cc(C(=O)N2CCCCc3ccccc32)ccc1CNC(=O)NCC(=O)N1CCCC1 | 100 | 
39 | Cc1cc(C(=O)N2CCCCc3ccccc32)ccc1CNC(=O)N1CCC[C@H]1C(=O)O | 680 | 
40 | Cc1cc(C(=O)N2CCCCc3ccccc32)ccc1CNC(=O)Nc1ccccc1 | 130 | 
41 | Cc1cc(C(=O)N2CCCCc3ccccc32)ccc1CNC(=O)N1CCC[C@H]1C(=O)OC(C)(C)C | 390 | 
42 | Cc1cc(C(=O)N2CCCC(C)c3ccccc32)ccc1CNC(=O)N1CCC[C@H]1C(=O)N(C)C (stereo partly specified) | 220 | 
43 | CCOC(=O)CNC(=O)NCc1ccc(C(=O)N2CCCCc3ccccc32)cc1C | 140 | 
44 | Cc1cc(C(=O)N2CCCCc3ccccc32)ccc1CNC(=O)NCC(=O)OC(C)(C)C | 120 | 
45 | Cc1cc(C(=O)N2CCCCc3ccccc32)ccc1CNC(=O)N1C[C@H](OC(C)(C)C)C[C@H]1C(=O)N(C)C | 46 | 
46 | Cc1ccn(-c2ccc(C(=O)N3Cc4cccn4Cc4ccccc43)c(Cl)c2)n1 | < 1 | 
